In ChEMBL document CHEMBL1132157 (J Med Chem, 1999):

Key:
[1] = biological target: T1, 5-hydroxytryptamine receptor 1B (Homo sapiens, UniProt P28222); assay: Binding affinity at cloned human 5-hydroxytryptamine 1B receptor stably expressed in CHO cells by [3H]5-HT displacement.; type: cell-based
[2] = biological target: T2, 5-hydroxytryptamine receptor 1D (Homo sapiens, UniProt P28221); assay: Binding affinity at human cloned 5-hydroxytryptamine 1D receptor stably expressed in CHO cells by [3H]5-HT displacement.; type: cell-based
Outline: (§1)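 Membranes from thawed CHO cells with human 5-HT1B or 5-HT1D, washed in 50 mM Tris-HCl pH 7.7, preincubated 10 min at 37 °C to remove endogenous 5-HT. Buffer holds 0.1% ascorbate, 10 μM pargyline and 4 mM CaCl2. Uses 2.0 nM [3H]5-HT, 30 min at 37 °C; 10 μM 5-HT defines nonspecific binding. Filtration; IC50 by nonlinear regression; duplicates, 2–5 occasions.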

[3] = Ratio of IC50 for human 5-HT1B to human 5-HT1D receptors
[4] = biological target: T2, 5-hydroxytryptamine receptor 1D; assay: Agonist-induced [35S]- GTPgammaS binding in CHO cells stably transfected with 5-hydroxytryptamine 1D receptor; type: cell-based
Outline: (§2)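 Membranes from thawed CHO cells with human 5-HT1D, prepared in ice-cold 20 mM Hepes/EDTA at pH 7.4, spun at 40000g. Assay buffer: 100 mM NaCl, 10 mM MgCl2, 0.1% ascorbate, 10 μM pargyline. GDP 100 μM plus drug, 20 min at 30 °C, then ice 15 min. Then 100 pM [35S]GTPγS, 30 min at 30 °C, filtration. Emax is taken as % of maximal 5-HT response; duplicates, 2–5 occasions.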

[5] = biological target: T2, 5-hydroxytryptamine receptor 1D; assay: Maximum stimulation of [35S]GTP-gamma-S, binding in CHO cells expressing human 5-HT-1d relative to 5-HT; type: functional, cell-based; outline: as §2
[6] = biological target: T1, 5-hydroxytryptamine receptor 1B; assay: Displacement of [3H]5-HT binding to cloned 5-hydroxytryptamine 1B receptor stably expressed in CHO cells; type: cell-based; outline: as §1
[7] = biological target: T2, 5-hydroxytryptamine receptor 1D; assay: Displacement of [3H]5-HT binding to cloned human 5-hydroxytryptamine 1D receptor stably expressed in CHO cells; type: cell-based; outline: as §1

T1 sequence (P28222 whole entry): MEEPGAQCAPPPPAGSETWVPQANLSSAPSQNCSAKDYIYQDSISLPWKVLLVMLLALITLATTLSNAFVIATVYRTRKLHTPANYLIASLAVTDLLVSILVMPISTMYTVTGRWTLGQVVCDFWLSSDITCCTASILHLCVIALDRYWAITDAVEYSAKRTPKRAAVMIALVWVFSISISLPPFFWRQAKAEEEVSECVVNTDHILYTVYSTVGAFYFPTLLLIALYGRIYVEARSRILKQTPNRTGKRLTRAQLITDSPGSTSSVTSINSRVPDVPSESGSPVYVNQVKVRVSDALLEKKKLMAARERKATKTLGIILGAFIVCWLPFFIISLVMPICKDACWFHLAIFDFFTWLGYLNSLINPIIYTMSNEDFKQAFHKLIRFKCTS
T2 sequence (P28221 whole entry): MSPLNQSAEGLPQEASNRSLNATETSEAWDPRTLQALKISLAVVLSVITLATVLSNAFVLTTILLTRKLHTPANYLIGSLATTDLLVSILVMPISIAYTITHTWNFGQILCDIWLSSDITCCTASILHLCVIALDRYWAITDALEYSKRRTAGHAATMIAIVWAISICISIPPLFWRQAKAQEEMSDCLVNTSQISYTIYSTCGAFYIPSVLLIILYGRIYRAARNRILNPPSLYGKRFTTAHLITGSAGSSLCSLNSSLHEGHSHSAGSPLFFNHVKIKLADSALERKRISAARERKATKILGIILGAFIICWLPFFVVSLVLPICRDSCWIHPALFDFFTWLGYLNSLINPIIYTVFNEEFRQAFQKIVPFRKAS

SMILES | IC50 [1] [nM] | IC50 [2] [nM] | Selectivity [3] | EC50 [4] [nM] | Efficacy [5] [%] | IC50 [6] [nM] | IC50 [7] [nM]
C[C@@H](NC1CCN(CCCc2c[nH]c3ccc(-n4cnnc4)cc23)CC1)C(=O)Nc1ccccc1 | 85 | 7.6 | 11 | 15 | 61 | – | –
C[C@@H](NC1CCN(CCCc2c[nH]c3ccc(-n4cnnc4)cc23)CC1)[C@@H](O)c1ccccc1 | 210 | 12 | 18 | – | – | – | –
CC(=O)Nc1ccc([C@@H](C)NC2CCN(CCCc3c[nH]c4ccc(-n5cnnc5)cc34)CC2)cc1 | 350 | 29 | 12 | – | – | – | –
COC[C@H](NC1CCN(CCCc2c[nH]c3ccc(-n4cnnc4)cc23)CC1)c1ccccc1 | 210 | 3 | 70 | 0.9 | 93 | – | –
OCCC(NC1CCN(CCCc2c[nH]c3ccc(-n4cnnc4)cc23)CC1)c1ccccc1 (stereo not given) | 150 | 5.5 | 27 | 5.1 | 100 | – | –
OC[C@@H](Cc1ccccc1)NC1CCN(CCCc2c[nH]c3ccc(-n4cnnc4)cc23)CC1 | 100 | 8.3 | 12 | 14 | 74 | – | –
CN(C1CCN(CCCc2c[nH]c3ccc(-n4cnnc4)cc23)CC1)[C@H](CO)c1ccccc1 | 71 | 4.3 | 17 | – | – | – | –
C[C@H](NC1CCN(CCCc2c[nH]c3ccc(-n4cnnc4)cc23)CC1)c1ccccc1 | 95 | 0.6 | 160 | 12 | 76 | – | –
c1ccc(CNC2CCN(CCCc3c[nH]c4ccc(-n5cnnc5)cc34)CC2)cc1 | – | – | 26 | 7.6 | 76 | 120 | 4.6
CC(=O)Nc1ccc([C@H](C)NCC2CCN(CCCc3c[nH]c4ccc(-n5cnnc5)cc34)CC2)cc1 | – | – | 16 | 3 | 99 | 9.3 | 0.6
C[C@H](Cc1ccccc1)NC1CCN(CCCc2c[nH]c3ccc(-n4cnnc4)cc23)CC1 | 170 | 5.5 | 31 | 6.8 | 71 | – | –
C[C@@H](O)[C@H](NC1CCN(CCCc2c[nH]c3ccc(-n4cnnc4)cc23)CC1)c1ccccc1 | – | – | 53 | 1 | 85 | 48 | 0.9
CN(Cc1ccoc1)C1CCN(CCCc2c[nH]c3ccc(-n4cnnc4)cc23)CC1 | – | – | 25 | 8.9 | 87 | 200 | 8.1
c1cc(CNC2CCN(CCCc3c[nH]c4ccc(-n5cnnc5)cc34)CC2)ccn1 | – | – | 5.8 | 13 | 80 | 140 | 24
C[C@@H](NC1CCN(CCCc2c[nH]c3ccc(-n4cnnc4)cc23)CC1)[C@H](O)c1ccccc1 | 200 | 11 | 18 | 15 | 76 | – | –
CN(Cc1cccs1)C1CCN(CCCc2c[nH]c3ccc(-n4cnnc4)cc23)CC1 | – | – | 33 | 3.5 | 81 | 140 | 4.3
CN(Cc1ccsc1)C1CCN(CCCc2c[nH]c3ccc(-n4cnnc4)cc23)CC1 | – | – | 23 | 4.2 | 93 | 35 | 1.5
C[C@@H](NC1CCN(CCCc2c[nH]c3ccc(-n4ccnc4)cc23)CC1)c1ccccc1 | – | – | 26 | 6.2 | 65 | 110 | 4.2
OC[C@@H](NC1CCN(CCCc2c[nH]c3ccc(-n4cnnc4)cc23)CC1)c1ccccc1 | 160 | 3.5 | 46 | 2.6 | 67 | – | –
c1cc(CNC2CCN(CCCc3c[nH]c4ccc(-n5cnnc5)cc34)CC2)co1 | – | – | 17 | 7.1 | 65 | 78 | 4.5
CN(C1CCN(CCCc2c[nH]c3ccc(-n4cnnc4)cc23)CC1)[C@@H](CO)c1ccccc1 | 210 | 4.5 | 47 | 10 | 82 | – | –
O[C@@H]1Cc2ccccc2[C@H]1NC1CCN(CCCc2c[nH]c3ccc(-n4cnnc4)cc23)CC1 | – | – | 32 | 13 | 75 | 210 | 6.6

The next lines start with the values.

IC50 [1] [nM] | IC50 [2] [nM] | Selectivity [3] | EC50 [4] [nM] | Efficacy [5] [%] | IC50 [6] [nM] | IC50 [7] [nM] | SMILES
78 | 15 | 5.2 | – | – | – | – | CS(=O)(=O)NC[C@H](NC1CCN(CCCc2c[nH]c3ccc(-n4cnnc4)cc23)CC1)c1ccccc1
– | – | 23 | 18 | 69 | 420 | 18 | C[C@@H](NC1CCN(CCCc2c[nH]c3ccc(-n4cncn4)cc23)CC1)c1ccccc1
– | – | 82 | 1.8 | 115 | 41 | 0.5 | CC(C)=CCN(C)C1CCN(CCCc2c[nH]c3ccc(-n4cnnc4)cc23)CC1
– | – | 57 | 32 | 76 | 1300 | 23 | OC[C@H](NC1CCN(CCCc2c[nH]c3ccc(Cn4cncn4)cc23)CC1)c1ccccc1
– | – | 40 | 2.8 | 94 | 24 | 0.6 | CC(=O)Nc1ccc(CN(C)CC2CCN(CCCc3c[nH]c4ccc(-n5cnnc5)cc34)CC2)cc1
– | – | 73 | 6 | 83 | 460 | 6.3 | O=C1N[C@@H](Cc2ccc3[nH]cc(CCCN4CCC(N[C@@H](CO)c5ccccc5)CC4)c3c2)CO1
230 | 1.9 | 120 | 0.5 | 99 | – | – | CC(NC1CCN(CCCc2c[nH]c3ccc(-n4cnnc4)cc23)CC1)c1ccc(F)cc1 (stereo not given)
81 | 9.8 | 8.3 | – | – | – | – | CC#CCN(C)C1CCN(CCCc2c[nH]c3ccc(-n4cnnc4)cc23)CC1
140 | 2.1 | 67 | 3.6 | 76 | – | – | OC[C@H](Cc1ccccc1)NC1CCN(CCCc2c[nH]c3ccc(-n4cnnc4)cc23)CC1
– | – | 31 | 25 | 68 | 280 | 8.9 | c1ccc2c(c1)CCC2NC1CCN(CCCc2c[nH]c3ccc(-n4cnnc4)cc23)CC1 (stereo not given)
120 | 4.7 | 26 | 9.3 | 73 | – | – | NC(=O)OC[C@H](NC1CCN(CCCc2c[nH]c3ccc(-n4cnnc4)cc23)CC1)c1ccccc1
– | – | 15 | 5 | 75 | 45 | 3 | CC(=O)Nc1ccc(CNC2CCN(CCCc3c[nH]c4ccc(-n5cnnc5)cc34)CC2)cc1
98 | 5.2 | 19 | 3.4 | 59 | – | – | CC(CO)(NC1CCN(CCCc2c[nH]c3ccc(-n4cnnc4)cc23)CC1)c1ccccc1 (stereo not given)
– | – | 240 | 8.9 | 89 | 1200 | 5 | COC[C@H](NC1CCN(CCCc2c[nH]c3ccc(Cn4cncn4)cc23)CC1)c1ccc(F)cc1
